Assay results: ChEMBL document CHEMBL1123139, “Antiandrogenic activity of a series of des-A-steroid derivatives” (1985)
Several values for one entry are separate records, joined by “and”; a condition that tells them apart may be missing. Identical values can stand only once.

What was measured:
Cricetinae gen. sp. [1] = assay: (§1) Local subcutaneous administration (1 mg); Expressed as weight (mg); type: functional
Outline: (§2)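 Male hamsters (100–110 g), castrated 7 days earlier, in groups of four. […] Test compound in 20 μL ethanol was applied daily to the right flank organ, and the contralateral organ received ethanol only. Animals were killed 24 h after the last treatment, and flank organs and prostate were weighed. Results are mean ± SEM.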

Cricetinae gen. sp. [2] = assay: Local activity of untreated flank organ in hamster; Expressed as weight (mg); type: functional; outline: as §2
Cricetinae gen. sp. [3] = assay: as §1; type: functional; outline: as §2; remark: listed apart in the source
Rattus norvegicus [4] = assay: In Vivo inhibition against increase in immature castrated rat seminal vesicles weight on subcutaneous administration of testosterone propionate at dose 5 mg/kg; type: functional
Rattus norvegicus [5] = assay: In vivo percent increase in rat prostate weight on subcutaneous administration of testosterone propionate along with compound at dose 5 mg/day; Expressed as percent inhibition of weight increase, mg; type: functional, Prostate gland
Outline: (§3)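 Immature male rats (70 g), castrated 24 h earlier, in groups of five. […] Controls received vehicle only (sesame oil with 5% benzyl alcohol). Rats were killed 24 h after the last dose, and prostate and seminal vesicles were excised and weighed.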

Rattus norvegicus [6] = assay: In vivo percent increase in rat seminal vesicles weight on subcutaneous administration of testosterone propionate along with compound at dose 1 mg/day; Expressed as percent inhibition of weight increase, mg; type: functional
Rattus norvegicus [7] = assay: In vivo percent increase in rat prostate weight on subcutaneous administration of testosterone propionate along with compound at dose 1 mg/day; Expressed as percent inhibition of weight increase, mg; type: functional, Prostate gland
Cricetinae gen. sp. [8] = assay: (§4) Local subcutaneous administration (125 ug); Expressed as weight (mg); type: functional; outline: as §2
Cricetinae gen. sp. [9] = assay: as §4; type: functional; outline: as §2; remark: listed apart in the source
Rattus norvegicus [10] = assay: In vivo percent increase rat seminal vesicles weight on subcutaneous administration of testosterone propionate along with compound at dose 5 mg/day; Expressed as percent inhibition of weight increase, mg; type: functional; outline: as §3
Cricetinae gen. sp. [11] = assay: (§5) Tocal subcutaneous administration (200 ug); Expressed as weight (mg); type: functional; outline: as §2
Cricetinae gen. sp. [12] = assay: Tocal activity of untreated flank organ in hamster; Expressed as weight (mg); type: functional; outline: as §2
Cricetinae gen. sp. [13] = assay: (§6) Local subcutaneous administration (200 ug); Expressed as weight (mg); type: functional; outline: as §2
Cricetinae gen. sp. [14] = assay: as §6; type: functional; outline: as §2; remark: listed apart in the source
Cricetinae gen. sp. [15] = assay: (§7) Tocal subcutaneous administration (1 mg); Expressed as weight (mg); type: functional; outline: as §2
Cricetinae gen. sp. [16] = assay: as §5; type: functional; outline: as §2; remark: listed apart in the source
Cricetinae gen. sp. [17] = assay: (§8) Tocal subcutaneous administration (40 ug); Expressed as weight (mg); type: functional; outline: as §2
Cricetinae gen. sp. [18] = assay: as §8; type: functional; outline: as §2; remark: listed apart in the source
Cricetinae gen. sp. [19] = assay: as §7; type: functional; outline: as §2; remark: listed apart in the source

SMILES	Weight (Cricetinae gen. sp. [1]) [mg]	Weight (Cricetinae gen. sp. [2])	Weight (Cricetinae gen. sp. [3]) [mg]	Inhibition of increase in weight (Rattus norvegicus [4]) [%]	Inhibition (Rattus norvegicus [5]) [%]	also measured
CCC(=O)O[C@H]1CC[C@H]2[C@@H]3CCC4=CC(=O)CC[C@]4(C)[C@H]3CC[C@]12C.CCC1=C2CCC3(C)C(O)CCC3C2CCC1=O	27.8	34.8 mg	134	–	–	–
CCC(=O)O[C@H]1CC[C@H]2[C@@H]3CCC4=CC(=O)CC[C@]4(C)[C@H]3CC[C@]12C.CCC12CCC3=C(C)C(=O)CCC3C1CCC2O	31.9	35.2 mg	137	–	–	–
CC1=C2CCC3(C)C(O)CCC3C2CCC1=O (stereo unspecified)	–	–	–	54	27	–
CCC1=C2CCC3(C)C(O)CCC3C2CCC1=O (stereo in doubt; 5c)	–	–	–	73	59	–
CC1=C2CCC3(C)C(O)CCC3C2CCC1=O.CCC(=O)O[C@H]1CC[C@H]2[C@@H]3CCC4=CC(=O)CC[C@]4(C)[C@H]3CC[C@]12C	36.8	37.3 mg	144	–	–	–
CC(=O)O[C@]1(C(C)=O)CC[C@H]2[C@@H]3C=C(Cl)C4=CC(=O)[C@@H]5C[C@@H]5[C@]4(C)[C@H]3CC[C@@]21C [CYPROTERONE ACETATE]	–	–	–	–	–	Inhibition (Rattus norvegicus [6]): 73%; Inhibition (Rattus norvegicus [7]): 90%
CC1(C)C(=O)CCC2C1CCC1(C)C(O)CCC21.CCC(=O)O[C@H]1CC[C@H]2[C@@H]3CCC4=CC(=O)CC[C@]4(C)[C@H]3CC[C@]12C	28.4	36.7 mg	135	–	–	–
CCC(=O)O[C@H]1CC[C@H]2[C@@H]3CCC4=CC(=O)CC[C@]4(C)[C@H]3CC[C@]12C [TESTOSTERONE PROPIONATE]	–	37.6 mg and 49.4 mg	–	–	–	Weight (Cricetinae gen. sp. [8]): 37.6 mg and 48.5 mg; Weight (Cricetinae gen. sp. [9]): 165 mg and 171 mg
CC1(C)C(=O)CCC2C1CCC1(C)C(O)CCC21 (stereo unspecified)	–	–	–	63	49	–
CCC1=C2CCC3(C)C(OC(C)=O)CCC3C2CCC1=O (stereo unspecified)	–	–	–	–	50	Inhibition (Rattus norvegicus [10]): 50%
CC1=C2C=CC3(C)C(O)CCC3C2CCC1=O (stereo unspecified)	–	–	–	45	25	–
CCC(=O)O[C@H]1CC[C@H]2[C@@H]3CCC4=CC(=O)CC[C@]4(C)[C@H]3CC[C@]12C.CCC1=C2CCC3(C)C(OC(C)=O)CCC3C2CCC1=O	16.8	31.7 mg and 33 mg	143	–	–	Weight (Cricetinae gen. sp. [11]): 31.1 mg; Weight (Cricetinae gen. sp. [12]): 46.2 mg and 42.9 mg and 46.8 mg; Weight (Cricetinae gen. sp. [13]): 22.8 mg; Weight (Cricetinae gen. sp. [14]): 145 mg; Weight (Cricetinae gen. sp. [15]): 111 mg; Weight (Cricetinae gen. sp. [16]): 108 mg; Weight (Cricetinae gen. sp. [17]): 125 mg; Weight (Cricetinae gen. sp. [18]): 38.9 mg; Weight (Cricetinae gen. sp. [19]): 24.8 mg
CCC12CCC3=C(C)C(=O)CCC3C1CCC2O (stereo unspecified)	–	–	–	50	10	–
